This is an account of results in PMC8247525 (Diabetes Care, 2021).

Starred links: 1 amine or outer side, 2 acyl side, 3 side chain; linkers in the order of their positions; H or OH if unused. Groups on a side chain read outwards from the residue. No end group written: not given here. *: point of attachment. γGlu = O=C(O)[C@H](CCC(=O)[*:2])N[*:1]; Palmitoyl = CCCCCCCCCCCCCCCC(=O)*

Data set [1] has as its system participants with overweight or obesity and type 2 diabetes. The data set is described as follows: Phase 2b study: glycemic control. In kind it is in vivo, human. Conditions: on metformin, LS mean (95% CI), ANCOVA, LOCF.
For data set [2] the test system is unchanged. The data set is described as follows: Phase 2b study: anti-drug antibodies and exposure. It is filed as in vivo, human. A digest of the protocol: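 Dosing started at 100 µg and rose weekly by 100 µg. Anti-drug antibodies, a secondary end point, were measured in all treated participants by a high-sensitivity assay. Titers were split at 80 and related to trough drug concentrations.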

Data set [3] shares this test system. The data set is described as follows: Phase 2b study: hepatic parameters. In kind it is in vivo, human. Conditions: LS mean (95% CI); for Percent change from baseline in GGT levels: after 54 weeks, ad hoc.
Data set [4] has the same test system. The data set is described as follows: Phase 2b study: body weight. It is filed as in vivo, human. Conditions: for Percent change in body weight from baseline to week 14: LS mean (95% CI), ANCOVA, LOCF; for Weight loss, placebo-adjusted change from baseline: week 54.
For data set [5] the test system is unchanged. The data set is described as follows: Phase 2b study: safety. It is filed as in vivo, human.
For data set [6] the following is noted: cited from earlier work; for Reduction of mean body weight: head-to-head phase 2 trial of semaglutide with liraglutide.
[7] abbreviates: cotadutide 100 µg s.c. once daily.
Where [8] appears, read: cotadutide 200 µg s.c. once daily.
The mark [9] stands for this setting: cotadutide 300 µg s.c. once daily.
Where [10] appears, read: liraglutide 1.8 mg s.c. once daily.

For Cotadutide, the “Change from baseline to week 14 in HbA1c levels” value in data set [1] (setting [7]) was “–1.11 [–1.30, –0.93]”; in data set [1] (setting [8]), “–1.32 [–1.44, –1.21]”; in data set [1] (setting [9]) it was “–1.26 [–1.38, –1.14]”. Further, the “Anti-drug antibody (ADA) incidence” value in data set [2] (cotadutide-treated participants, all doses, high-sensitivity assay) was 60.8%. Further, the “Impact of ADA titer above 80 on pharmacokinetics, relative to population average” value in data set [2] (cotadutide, trough concentrations higher at titer >80) is given as “approximately twofold”. Also, the “Percent change in fatty liver index, change from baseline” value in data set [3] (setting [7]) was “–8.08 [–10.62, –5.54] %”; in data set [3] (setting [8]), “–6.73 [–8.29, –5.17] %”; in data set [3] (setting [9]), “–8.18 [–9.79, –6.57] %”. For the same substance, the “Percent change from baseline in GGT levels” value in data set [3] (setting [7]) is “–10.54 [–26.75, 5.68] %”; in data set [3] (setting [9]), “–12.17 [–22.45, –1.90] %”. For the same substance, the “Percent change in body weight from baseline to week 14” value in data set [4] (setting [7]) is “–2.98 [–3.87, –2.09] %”; in data set [4] (setting [8]), “–3.67 [–4.22, –3.13] %”; in data set [4] (setting [9]) it was “–5.01 [–5.57, –4.45] %”. Besides, in data set [4] (setting [9]), the “Weight loss, placebo-adjusted change from baseline” value is given as “–4.34%”. The “Pulse rate versus placebo” value in data set [5] (all tested doses of cotadutide, all P = 0.001 to P = 0.006) is reported as “Increases in pulse rates”. In addition, the Systolic blood pressure result in data set [5] (setting [9]) is listed as “reduction in systolic blood pressure”. Besides, the Rate pressure product result in data set [5] (cotadutide treatment, ad hoc) is “no notable changes in rate pressure product”.
Take “Liraglutide: GLP-1 receptor monoagonist, open-label active comparator 1.8 mg (HAEGTFTSDVSSYLEGQAAK([γGlu-Palmitoyl])EFIAWLVRGRG; chains of the INN, looked up) [reference compound]”: in data set [6], the “Reduction of mean body weight” value was 7.8%. Besides, the “Reduction of body weight” value in data set [6] (phase 2 and phase 3 clinical trials) is listed as 6–8%. Besides, the “Percent change from baseline in GGT levels” value in data set [3] (setting [10]) was “–10.54 [–24.41, 3.33] %”. For the same substance, in data set [4] (liraglutide 1.8 mg s.c. once daily, open-label), the “Percent change in body weight from baseline to week 14” value was “–3.44 [–4.20, –2.68] %”. The “Weight loss, placebo-adjusted change from baseline” value in data set [4] (setting [10]) is on record as “–2.65%”.
semaglutide: in data set [6], the “Reduction of mean body weight” value is listed as 6.0–13.8%.
